Measurements reported in ChEMBL document CHEMBL1127523, “Design and synthesis of side-chain conformationally restricted phenylalanines and their use for structure-activity studies on tachykinin NK-1 receptor” (J Med Chem, 1994).
Starred links: 1 amine or outer side, 2 acyl side, 3 side chain; linkers in the order of their positions; H or OH if unused. Non-standard residues stand in square brackets, D forms with d. Residues, ends and D or L forms follow the SMILES beside them. Gly(9-fluorenyl) = N[C@H](C(=O)O)C1c2ccccc2-c2ccccc21; X1 = O=C([C@@H](N[*:1])C1CCc2ccccc21)[*:2]; Dip = N[C@H](C(=O)O)C(c1ccccc1)c1ccccc1

Legend:
Type in all cases: functional
[1] = species: Cavia porcellus; test: (§1) pKB value of compound was determined in presence of antagonist RP-67580 at conc. of 10e-7 M
[2] = species: Cavia porcellus; test: as §1; remark: listed apart in the source
Summary of the method: (§2)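 Guinea pig ileum strips (1 cm, terminal portion, males 300–400 g) in oxygenated Tyrode at 37 °C, 1 g tension. Agonist added cumulatively, doubling bath concentration at each steady response. Antagonist RP-67,580, one concentration (10⁻⁷ M), preincubated 5 min before first agonist addition. pKB = log(dose ratio − 1) − log([antagonist]); three independent determinations.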

[3] = species: Cavia porcellus; test: pKb value of compound was determined in presence of antagonist RP-67580 at conc. of 10e-7 M; summary of the method: as §2

SMILES: CSCC[C@H](NC(=O)[C@H](CC(C)C)NC(=O)CNC(=O)[C@H](Cc1ccccc1)NC(=O)[C@@H](NC(=O)[C@H](CCC(N)=O)NC(=O)[C@H](CCC(N)=O)NC(=O)[C@@H]1CCCN1C(=O)[C@H](CCCCN)NC(=O)[C@@H]1CCCN1C(=O)[C@@H](N)CCCN=C(N)N)C1c2ccccc2-c2ccccc21)C(N)=O
- pKb [1]: 7.1

SMILES: CSCC[C@H](NC(=O)[C@H](CC(C)C)NC(=O)[C@@H]1CCCN1C(=O)[C@@H](NC(=O)[C@H](Cc1ccccc1)NC(=O)[C@H](CCC(N)=O)NC(=O)[C@H](CCC(N)=O)NC(=O)[C@@H]1CCCN1C(=O)[C@H](CCCCN)NC(=O)[C@@H]1CCCN1C(=O)[C@@H](N)CCCN=C(N)N)C(c1ccccc1)c1ccccc1)C(N)=O (H-RPKPQQF[Dip]PLM-NH2)
- pKB [2]: 7.25

SMILES: CSCC[C@H](NC(=O)[C@H](CC(C)C)NC(=O)CNC(=O)[C@@H](NC(=O)[C@@H](NC(=O)[C@H](CCC(N)=O)NC(=O)[C@H](CCC(N)=O)NC(=O)[C@@H]1CCCN1C(=O)[C@H](CCCCN)NC(=O)[C@@H]1CCCN1C(=O)[C@@H](N)CCCN=C(N)N)C1CCc2ccccc21)C1c2ccccc2-c2ccccc21)C(N)=O (stereo partly drawn) (H-RPKPQQ[X1][Gly(9-fluorenyl)]GLM-NH2)
- pKb [3]: 7.1
